Published values from different studies.
Each line is one published result; the experiments were not run side by side.
Target: Acetylcholinesterase (ACHE, Homo sapiens, UniProt P22303)
Effect on: enzyme activity
Action: inhibitor

C[C@@H]1CCCN1CCCCOc1ccc2occc(=O)c2c1 — IC50 (Ellman; pH 7.4): 8.62 µM
c1cc(CN2CCCCC2)cc(OCCCNc2nc3ccccc3s2)c1 — IC50: 22.6 µM
C#CCN(C)c1nc(NCCCC2CCN(Cc3ccccc3)CC2)c(C#N)cc1C#N — IC50 (Ellman): 0.0263 µM
COc1cc2c3cc1Oc1cc(ccc1O)C[C@@H]1c4c(cc(OC)c(O)c4Oc4ccc(cc4)C[C@@H]3N(C)CC2)CC[N+]1(C)C — IC50 (Ellman): 57.6 µM
C=CCn1c2cc(OC(=O)CCCCN3CCN(Cc4ccc(F)cc4)CC3)ccc2c2ccnc(C)c21 — IC50 (Ellman): 0.0894 µM
CNC(=O)Oc1cccc2ccccc12 — IC50 (Ellman): 2.78 µM
C=CCn1c2cc(OC(=O)CCCCN3CCN(Cc4ccccc4C)CC3)ccc2c2ccnc(C)c21 — IC50 (Ellman): 0.0157 µM
CS(=O)(=O)n1cc(Br)c(=O)[nH]c1=O — IC50 (Ellman): 0.111 µM
O=C(NCCCNc1c2c(nc3ccccc13)CCCC2)c1ccccc1O — IC50 (Ellman): 1.02 µM
CN1CCN(CCOc2ccc3occc(=O)c3c2)CC1 — IC50 (Ellman; pH 7.4): 72.9 µM
C=CCn1c2cc(OC(=O)CCCCN3CCN(Cc4ccc(Cl)cc4)CC3)ccc2c2ccnc(C)c21 — IC50 (Ellman): 0.28 µM
C#CCN(C)c1nc(NCCCCC2CCN(Cc3ccccc3)CC2)c(C#N)c(-c2ccccc2)c1C#N — IC50 (Ellman): 0.025 µM
CCC(CC)CSc1ccccc1OC(=O)NC — IC50 (Ellman): 5.13 µM
C=CCn1c2cc(OC(=O)CCCCN3CCN(Cc4ccc(C(F)(F)F)cc4)CC3)ccc2c2ccnc(C)c21 — IC50 (Ellman): 0.122 µM
CCOP(=S)(OCC)O/N=C(\C#N)c1ccccc1 — IC50: 22.6 µM
C=CCn1c2cc(OC(=O)CCCN3CCN(Cc4ccccc4)CC3)ccc2c2ccnc(C)c21 — IC50 (Ellman): 0.0497 µM
O=c1[nH]cc(Br)c(=O)[nH]1 — IC50 (Ellman): 0.151 µM
COc1ncccc1-c1cnn2ccc(N3CCN(C(=O)OC(C)C)CC3)nc12 — IC50: > 60 µM
COc1cc(NS(C)(=O)=O)ccc1Nc1c2ccccc2nc2ccccc12 — IC50: 22.5 µM
Cc1cc(O)nc(O)n1 — IC50 (Ellman): 0.191 µM
C=CCn1c2cc(OC(=O)CCCCN3CCN(Cc4ccccc4)CC3)ccc2c2ccnc(C)c21 — IC50 (Ellman): 0.0588 µM
CC(=O)O[C@H]1C[C@@H]2CC[C@@H]3[C@H](CC[C@@]4(C)[C@H]3C[C@H]([N+]3(C)CCCCC3)[C@@H]4OC(C)=O)[C@@]2(C)C[C@@H]1N1CCCCC1 — IC50: 16.5 µM
C#CCNc1nc(NCCCCC2CCN(Cc3ccccc3)CC2)c(C#N)c(-c2ccccc2)c1C#N — IC50 (Ellman): 0.006 µM
